These results are taken from ChEMBL document CHEMBL4706595, “1,3-Oxazine-2-one derived dual-targeted molecules against replicating and non-replicating forms of Mycobacterium tuberculosis” (Eur J Med Chem, 2020).

Experiment [1] concerns Mycobacterium tuberculosis. As to the kind of experiment: Antimycobacterial activity against replicating Mycobacterium tuberculosis H37Ra assessed as inhibition of bacterial growth incubated for 7 days by MABA assay. The format is functional. The note with it: time 7 day. Background: The colour change of resazurin is a common sign of viable cells or microbes.
Experiment [2] in a line: Inhibition of Mycobacterium tuberculosis H37Ra menG assessed as inhibition of 2-methyl-3-(3,7,11-trimethyldodeca-2,6,10-trienyl)naphthalene-1,4-dione formation using 2-(3,7,11-trimethyldodeca-2,6,10-trienyl)naphthalene-1,4-dione as substrate incubated for 3 hrs in presence of SAM by HPLC analysis.
The test system of experiment [3] is Mycobacterium tuberculosis. As to the kind of experiment: Antimycobacterial activity against Mycobacterium tuberculosis H37Rv ATCC 27294 assessed as inhibition of bacterial growth by agar plate dilution method. The format is functional. An outline of the steps: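 MIC determined by agar plate dilution method; isoniazid and rifampin run as references.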
For experiment [4], the system named is Mycobacterium tuberculosis. As to the kind of experiment: Inhibition of mycolic acid biosynthesis in Mycobacterium tuberculosis H37Ra assessed as reduction in alfa-mycolate production at 5XMIC incubated for 7 days by TLC analysis. The note with it: time 7 day. The format is functional.
In experiment [5] the test system is Mycobacterium tuberculosis. Description: Inhibition of mycolic acid biosynthesis in Mycobacterium tuberculosis H37Ra assessed as reduction in keto-mycolate production at 5XMIC incubated for 7 days by TLC analysis. The format is functional. The note with it: time 7 day.
The subject of experiment [6] is Mycolicibacterium smegmatis. As to the kind of experiment: Antimycobacterial activity against Mycobacterium smegmatis mc2155 assessed as inhibition of bacterial growth incubated for 48 hrs by broth microdilution method. The format is functional. Conditions: MC2 155. On the technique in general: Dilution methods test growth across graded concentrations, often in twofold steps.

Experiment [7] has as its system Mycobacterium tuberculosis. As to the kind of experiment: Antimycobacterial activity against non-replicating Mycobacterium tuberculosis H37Rv expressing pFCA-LuxAB assessed as bacterial growth inhibition incubated for 10 days under anerobic condition by low oxygen recovery assay. The format is functional. Conditions: 240 h, time 10 day.
Experiment [8] in a line: Cytotoxicity against human PBMC assessed as reduction in cell growth after 72 hrs by MTT assay. The format is tissue-based. (Tetrazolium dyes change colour on reduction, which living cells bring about.)
The test system of experiment [9] is Mycobacterium tuberculosis. Description: Antimycobacterial activity against dormant Mycobacterium tuberculosis H37Ra assessed as inhibition of bacterial growth at 30 ug/ml incubated for 10 days in presence of Vit-K2 measured following 27 days of culturing on agar plate […] relative to control. The format is functional. Conditions: dose 30 µg/ml; time 37 day. An outline of the steps: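 Dormant H37Ra: 2×10⁶ bacteria/ml in sealed vials, 37 °C, 25 rpm. Cultures with compound (3 or 30 µg/ml) plus 1 mM Vit-K2 grown 10 days, then CFU counted on 7H10 agar after 27 days; comparison with 1 mM Vit-K2 set.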

A short description of experiment [10]: Inhibition of Mycobacterium smegmatis mc2155 menG assessed as inhibition of 2-methyl-3-(3,7,11-trimethyldodeca-2,6,10-trienyl)naphthalene-1,4-dione formation using 2-(3,7,11-trimethyldodeca-2,6,10-trienyl)naphthalene-1,4-dione as substrate incubated for 3 hrs in presence of SAM by HPLC analysis. Also noted: species or system Mycolicibacterium smegmatis MC2 155.

The test system of experiment [11] is Mycobacterium tuberculosis. Description: Antimycobacterial activity against replicating Mycobacterium tuberculosis H37Rv assessed as inhibition of bacterial growth incubated for 7 days by MABA assay. The format is functional. Conditions: time 7 day.
Experiment [12] concerns Mycobacterium tuberculosis. As to the kind of experiment: Inhibition of mycolic acid biosynthesis in Mycobacterium tuberculosis H37Ra assessed as reduction in methoxy-mycolate production at 5XMIC incubated for 7 days by TLC analysis. The format is functional. The note with it: time 7 day.
For experiment [13], the system named is Mycobacterium tuberculosis. Description: Inhibition of respiratory system in dormant Mycobacterium tuberculosis H37Ra assessed as reduction in ATP production at 20 to 80 ug/ml measured on day 3 to 9 following drug addition by microplate reader analysis. The format is functional. The note with it: dose 20-80 µg/ml, time 3-9 day.

Structures are written as SMILES. Converted amounts (≈) assume the structure as drawn. The source made the active and inactive calls. The calls are words filed in the database; no cut-off is given here.

As a reminder, the MIC is the lowest concentration that inhibits growth of the organism. The term IC50 denotes the point on the concentration scale where inhibition reaches its midpoint. For `CC(C)=CCC/C(C)=C/CC/C(C)=C/COc1ccc(C(=O)OCCCOc2cccc(Nc3nc4ccccc4c(=O)o3)c2)cc1`, the MIC in [1] stood at 2.71 µg/mL (≈ 4.26 µM); in experiment [3], 2.9 µg/mL (≈ 4.55 µM); in experiment [6] it was 3.2 µg/mL (≈ 5.03 µM); in experiment [7], 2.15 µg/mL (≈ 3.38 µM); in experiment [11], 2.97 µg/mL (≈ 4.66 µM). Besides, the IC50 in [2] amounted to 6.25 µg/mL; in experiment [8] it was 169 µg/mL (≈ 266 µM); in experiment [10], 10.88 µg/mL. Moreover, the “inhibition (INH)” value in [4], in experiment [5] and in experiment [12] was 100% each time. The “fold change (FC)” value in experiment [9] stood at 4.1. The inhibition result in experiment [13] was “Active”.

Regarding `CC(C)=CCC/C(C)=C/COc1ccc(C(=O)OCCCOc2cccc(Nc3nc4ccccc4c(=O)o3)c2)cc1`, the minimal inhibitory concentration (MIC) in [1] was found to be 3.93 µg/mL (≈ 6.91 µM); in experiment [3], 3.5 µg/mL (≈ 6.15 µM); in experiment [6], 6.3 µg/mL (≈ 11.1 µM); in experiment [7], 2.94 µg/mL (≈ 5.17 µM); in experiment [11], 3.48 µg/mL (≈ 6.12 µM). The IC50 in experiment [2] was found to be 9.11 µg/mL; in experiment [8] it was 134 µg/mL (≈ 236 µM); in [10], 11.76 µg/mL. In addition, the “inhibition (INH)” value in [4], in experiment [5] and in experiment [12] was 100% throughout. Also, in experiment [9], the “fold change (FC)” value is listed as 2.9.
